Data published in ChEMBL document CHEMBL1125049, “Aporphines as antagonists of dopamine D-1 receptors” (J Med Chem, 1990).
Active and inactive are the calls of the source. No cut-off for these calls is given here.

Experiments:
D(2) dopamine receptor = D(2) dopamine receptor (Rattus norvegicus, UniProt P61169); assay: In vitro binding affinity towards rat Dopamine receptor D2 by [3H]spiperone displacement.
Rattus norvegicus [1] = species: Rattus norvegicus; assay: Ability to stimulate adenylate cyclase in rat retinal tissue over basal levels; NS=no significant stimulation; format: functional
How it was run: (§1)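 Agonist mode: adenylate cyclase stimulation measured in rat retinal tissue in vitro, with (R)-apomorphine as positive control for D-1 agonist activity; assay run by a previously published adenylate cyclase procedure.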

D(1A) dopamine receptor = D(1A) dopamine receptor (Rattus norvegicus, UniProt P18901)
Rattus norvegicus [2] = species: Rattus norvegicus; assay: Ability to block adenylate cyclase stimulation caused by 10 uM dopamine in rat retinal tissue in vitro at a concentration of 100 uM; format: functional
Rattus norvegicus [3] = species: Rattus norvegicus; format: functional
Rattus norvegicus [4] = species: Rattus norvegicus; format: functional; remark: listed apart in the source
[5] = Activity was determined against Adenylate cyclase
Rattus norvegicus [6] = species: Rattus norvegicus; assay: Ability to stimulate adenylate cyclase in rat retinal tissue over basal levels; format: functional; how it was run: as §1

D(1A) dopamine receptor, sequence (P18901 whole entry): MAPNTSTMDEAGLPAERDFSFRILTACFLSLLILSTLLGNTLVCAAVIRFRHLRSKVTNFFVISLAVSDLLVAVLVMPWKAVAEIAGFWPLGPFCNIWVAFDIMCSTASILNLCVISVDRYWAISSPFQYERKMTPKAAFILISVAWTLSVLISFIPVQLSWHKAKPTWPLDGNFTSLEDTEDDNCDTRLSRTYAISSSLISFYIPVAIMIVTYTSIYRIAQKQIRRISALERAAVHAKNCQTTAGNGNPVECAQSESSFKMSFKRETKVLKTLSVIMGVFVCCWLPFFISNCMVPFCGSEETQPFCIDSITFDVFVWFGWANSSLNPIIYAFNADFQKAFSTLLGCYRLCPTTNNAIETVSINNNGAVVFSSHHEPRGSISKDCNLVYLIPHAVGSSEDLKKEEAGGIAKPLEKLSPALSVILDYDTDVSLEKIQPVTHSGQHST
D(2) dopamine receptor, sequence (P61169 whole entry): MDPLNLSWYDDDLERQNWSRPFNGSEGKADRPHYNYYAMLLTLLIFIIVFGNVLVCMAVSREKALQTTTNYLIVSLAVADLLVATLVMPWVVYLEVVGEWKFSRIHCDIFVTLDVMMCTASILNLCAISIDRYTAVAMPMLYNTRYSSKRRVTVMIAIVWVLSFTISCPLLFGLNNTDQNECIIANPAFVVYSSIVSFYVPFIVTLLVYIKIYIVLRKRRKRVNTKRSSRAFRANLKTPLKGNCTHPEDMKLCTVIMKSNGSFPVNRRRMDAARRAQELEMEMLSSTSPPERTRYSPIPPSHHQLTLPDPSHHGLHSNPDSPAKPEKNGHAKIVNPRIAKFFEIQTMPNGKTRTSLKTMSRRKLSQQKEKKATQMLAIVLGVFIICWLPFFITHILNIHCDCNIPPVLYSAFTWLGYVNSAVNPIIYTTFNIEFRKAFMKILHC

Row | SMILES | IC50 (D(2) dopamine receptor) [µM] | Stimulation (Rattus norvegicus [1]) | IC50 (D(1A) dopamine receptor) [µM] | Inhibition (Rattus norvegicus [2]) [%] | Inhibition (Rattus norvegicus [3]) [%] | Inhibition (Rattus norvegicus [4]) [%] | inhibition (Rattus norvegicus [1]) | IC50 [5] [µM] | Stimulation (Rattus norvegicus [6]) [%]
1 | CCCN1CCC[C@@H]2Cc3nc(N)ncc3C[C@H]21 [QUINELORANE] | 0.151 | inactive | > 10 | 6.8 |  |  |  |  | 
2 | CN1CCc2cccc3c2[C@H]1Cc1cccc(O)c1-3 | 0.058 | inactive | 0.107 |  | 31.2 | 87.8 |  |  | 
3 | CN1CCc2cccc3c2[C@H]1Cc1c([N+](=O)[O-])ccc(O)c1-3 |  |  |  |  | 7.2 | 33.5 |  |  | 
4 | COc1ccc2c(c1O)-c1cccc3c1[C@@H](C2)N(C)CC3 [APOCIDEINE] | 2.08 | inactive | 13.3 |  |  | 5.7 |  |  | 
5 | CN1CCc2cccc3c2[C@H]1Cc1ccc(Br)c(O)c1-3 | 0.664 |  | 0.171 |  | 24.4 | 87.8 | inactive |  | 
6 | CN1CCc2cccc3c2[C@@H]1Cc1cccc(O)c1-3 | 2.24 | inactive | 5.06 |  | 0.8 | 38 |  |  | 
7 | CN1CCc2cccc3c2[C@@H]1Cc1ccc(Br)c(O)c1-3 | 2.93 |  | 3.34 |  | 9.8 | 54.2 |  |  | 
8 | CN1CCc2cc(Cl)c(O)cc2[C@@H](c2ccccc2)C1 [SCH-23390] |  |  |  |  | 86 | 89.7 |  | 0.003 | 
9 | COc1cccc2c1-c1cccc3c1[C@@H](C2)N(C)CC3 | 2.16 |  | 3.28 |  | 7.7 | 31.7 |  |  | 
10 | CN1CCc2cccc3c2[C@@H]1Cc1c(Br)ccc(O)c1-3 | > 10 |  | 8.61 |  | 11.9 | 79.4 |  |  | 
11 | COc1cccc2c1-c1cccc3c1[C@H](C2)N(C)CC3 | 0.829 |  | 12.1 |  | 0.7 | 0 |  |  | 
12 | CN1CCc2cccc3c2[C@@H]1Cc1cc(Br)cc(O)c1-3 | > 1 |  | > 1 |  | 16.8 | 3.2 |  |  | 
13 | CN1CCc2cccc3c2[C@H]1Cc1c(Br)cc(Br)c(O)c1-3 | > 1 |  | > 1 |  | 8.5 | 45.9 |  |  | 
14 | CN1CCc2cccc3c2[C@H]1Cc1cc(Br)cc(O)c1-3 | 2.58 |  | 0.818 |  | 5.3 | 73.4 | inactive |  | 
15 | CN1CCc2cccc3c2[C@@H]1Cc1ccc(O)c(O)c1-3 [(S)APOMORPHINE] |  |  |  |  |  | 42.3 |  |  | 
16 | COc1ccc2c(c1O)-c1c3c(cc4c1[C@H](C2)N(C)CC4)OCO3 [(S)-BULBOCAPNINE] | 14 |  | 0.739 |  | 24.4 | 85.1 |  |  | 
17 | CN1CCc2cccc3c2[C@H]1Cc1ccc(O)c(O)c1-3 [APOMORPHINE] |  |  |  |  |  |  |  |  | 91.5
18 | CN1CCc2cccc3c2[C@H]1Cc1c(Cl)ccc(O)c1-3 | 0.5 |  | 0.561 |  | 12.6 | 71.6 |  |  | 
19 | CN1CCc2cccc3c2[C@H]1Cc1c(Br)ccc(O)c1-3 | 0.449 | inactive | 0.181 |  | 13.1 | 83.3 |  |  | 
20 | CN1CCc2cccc3c2[C@H]1Cc1ccc(Cl)c(O)c1-3 | 0.803 |  | 0.637 |  | 19.7 | 82 |  |  | 
